Assay results pooled from the literature.
Lines come from different studies, so protocols differ.
Target: MAP/microtubule affinity-regulating kinase 3 (MARK3, Homo sapiens, UniProt P27448)

| Compound | test | setting | remaining binding |
| --- | --- | --- | --- |
| C[C@@H]1CN(c2ccc3ncc(-c4ccc5[nH]nc(C6CC6)c5c4)n3n2)C[C@H](C)O1 | binding, competition with immobilised ligand | 0.5 µM | 100% |
| CO[C@H]1CC[C@H](CNc2ccc(S(=O)(=O)NC(=O)c3ccc(N4CCN(CC5=C(c6ccc(Cl)cc6)CC(C)(C)CC5)CC4)cc3Oc3cnc4[nH]ccc4c3)cc2[N+](=O)[O-])CC1 | cell-free assay, competition with immobilised ligand | 1 µM | 96% |
| COc1ccnn2ncc(-c3ccnc(N(C)C)n3)c12 | binding | 1 µM | 44% |
| Cc1cnc(Nc2ccc(C(=O)N3CCC(N4CCCC4)CC3)cc2)nc1-c1cc2ccccc2s1 | binding, competition with immobilised ligand | 1 µM | 100% |
| O=C(NCC1CCOCC1)c1n[nH]cc1NC(=O)c1c(F)cccc1F | binding, competition with immobilised ligand | 1 µM | 100% |
| CCc1ccccc1C(=O)Nc1n[nH]c2c(C)c(F)c(C3C(C#N)=C(C)N(C)C(C)=C3C#N)cc12 | cell-free assay, competition with immobilised ligand | 1 µM | 30% |
| FC(F)(F)Oc1cccc(-c2cnc3ccc(-c4ccncc4)nn23)c1 | cell-free assay, competition with immobilised ligand | 5 µM | 97% |
| COc1cnc(Nc2cccc(S(N)(=O)=O)c2)nc1N1CCN(c2ccccc2)C(=O)C1 | binding, competition with immobilised ligand | 1 µM | 92% |
| C[C@@H]1CN(c2cc(-c3nn(C)c4ccc(OC5(C)CC5)cc34)ncn2)C[C@H](C)O1 | cell-free assay, competition with immobilised ligand | 1 µM | 100% |
| C[C@@H](c1ccc(-n2cnc3c(N)ncnc32)cc1)N1CCc2nn(C)c(Cc3ccccc3)c2C1=O | binding, competition with immobilised ligand | 0.1 µM | 93% |
| CN(C)c1nccc(-c2cnn3ncccc23)n1 | binding | 1 µM | 100% |
| Nc1ncc2c(n1)-c1c([nH]c3ccc(C#CC4CC4)cc13)CCCC2 | binding, competition with immobilised ligand | 1 µM | 97% |
| F[C@@H]1CCN(c2nccc(-c3cnn4ncccc34)n2)C1 | binding | 1 µM | 100% |
| O=C(c1ccc(Nc2nccc(-c3cc4ccccc4s3)n2)cc1)N1CCC(N2CCCC2)CC1 | binding, competition with immobilised ligand | 1 µM | 100% |
| O=C(NCc1ncc(C(F)(F)F)cc1Cl)c1ccc2c(c1)C1(CCS(=O)(=O)CC1)[C@H](C1CC1)N2S(=O)(=O)c1ccc(F)cc1 | cell-free assay, competition with immobilised ligand | 1 µM | 89% |
| CN(CCCC(F)(F)F)c1nccc(-c2cnn3ncccc23)n1 | binding | 1 µM | 100% |
